Measured values as given in BindingDB's records for doi:10.1021/jm00031a021 (Tap Pharmaceuticals, 1994).
Where a SMILES comes first, the peptide text is derived from it. [ ]: non-standard residue; d: D form. The star is where a group is joined. Propanoyl(3-(4-F-phenyl)) = O=C(CCc1ccc(F)cc1)*; Propanoyl(3-(4-Cl-Ph)) = O=C(CCc1ccc(Cl)cc1)*; dPhe(4-Cl) = N[C@H](Cc1ccc(Cl)cc1)C(=O)O; Desaminotyrosyl = O=C(CCc1ccc(O)cc1)*; d1Nal = N[C@H](Cc1cccc2ccccc12)C(=O)O; d2Nal = N[C@H](Cc1ccc2ccccc2c1)C(=O)O; Lys(iPr) = CC(C)NCCCC[C@H](N)C(=O)O; NMeY = CN[C@@H](Cc1ccc(O)cc1)C(=O)O; d3Pal = N[C@H](Cc1cccnc1)C(=O)O; pGlu = O=C1CC[C@@H](C(=O)O)N1; Nicotinoyl = O=C(c1cccnc1)*; X1 = O=C(Cc1ccc(O)cc1)*

Target: T1, Gonadotropin-releasing hormone receptor (Rattus norvegicus, UniProt P30969)
T1 sequence (P30969 whole entry): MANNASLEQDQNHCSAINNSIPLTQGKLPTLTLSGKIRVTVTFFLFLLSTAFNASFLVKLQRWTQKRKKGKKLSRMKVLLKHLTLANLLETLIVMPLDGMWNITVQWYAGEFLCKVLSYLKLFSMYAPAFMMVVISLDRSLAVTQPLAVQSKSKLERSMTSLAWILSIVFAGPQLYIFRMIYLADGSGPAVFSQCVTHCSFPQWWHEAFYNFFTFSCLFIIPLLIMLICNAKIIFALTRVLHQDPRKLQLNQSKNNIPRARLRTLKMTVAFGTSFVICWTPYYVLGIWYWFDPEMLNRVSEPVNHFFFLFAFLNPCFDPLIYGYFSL
Experiment: Inhibition of the in vitro binding of [125I]-labeled leuprolide to the rat pituitary luteinizing hormone releasing hormone (LHRH) receptor.
How it was run: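 Rat pituitary LHRH receptor binding with 125I-labeled leuprolide as radioligand. pKI is the negative log of the analogue concentration inhibiting 50% of tracer binding. Compounds tested as TFA salts.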

Row | Compound | Ki [nM]
1 | CCNC(=O)[C@H]1CCCN1C(=O)[C@H](CCCCNC(C)C)NC(=O)[C@H](CC(C)C)NC(=O)[C@@H](CCCCNC(=O)c1cccnc1)NC(=O)[C@H](Cc1ccc(O)cc1)N(C)C(=O)[C@H](CO)NC(=O)[C@H](Cc1cccc2ccccc12)NC(=O)CCc1ccc(F)cc1 | 0.002
2 | CCNC(=O)[C@@H]1CCCN1C(=O)[C@H](CCCN=C(N)N)NC(=O)[C@H](CC(C)C)NC(=O)[C@@H](Cc1c[nH]c2ccccc12)NC(=O)[C@H](Cc1ccc(O)cc1)NC(=O)[C@H](CO)NC(=O)[C@H](Cc1c[nH]c2ccccc12)NC(=O)Cc1ccccc1 | 0.832
3 | CC(C)C[C@H](NC(=O)[C@@H](CCCCNC(=O)c1cccnc1)NC(=O)[C@H](Cc1ccc(O)cc1)N(C)C(=O)[C@H](CO)NC(=O)[C@H](Cc1cccc2ccccc12)NC(=O)CCc1ccc(F)cc1)C(=O)N[C@@H](CCCCNC(C)C)C(=O)N1CCC[C@@H]1C(N)=O | 0.016
4 | CCNC(=O)[C@H]1CCCN1C(=O)[C@H](CCCN=C(N)N)NC(=O)[C@H](CC(C)C)NC(=O)[C@@H](Cc1c[nH]c2ccccc12)NC(=O)[C@H](Cc1ccc(O)cc1)N(C)C(=O)[C@H](CO)NC(=O)[C@H](Cc1c[nH]c2ccccc12)NC(=O)CCc1ccc(Cl)cc1 | 0.071
5 | CCNC(=O)[C@H]1CCCN1C(=O)[C@H](CCCN=C(N)N)NC(=O)[C@H](CC(C)C)NC(=O)[C@@H](Cc1c[nH]c2ccccc12)NC(=O)[C@H](Cc1ccc(O)cc1)N(C)C(=O)[C@H](CO)NC(=O)[C@H](Cc1c[nH]c2ccccc12)NC(=O)CCc1ccc(F)cc1F | 0.039
6 | CCNC(=O)[C@H]1CCCN1C(=O)[C@H](CCCN=C(N)N)NC(=O)[C@H](CC(C)C)NC(=O)[C@@H](Cc1c[nH]c2ccccc12)NC(=O)[C@H](Cc1ccc(O)cc1)NC(=O)[C@@H]1CCCN1C(=O)[C@H](Cc1c[nH]c2ccccc12)NC(=O)CCc1ccc(F)cc1 | 0.832
7 | CC(=O)N[C@H](Cc1ccc2ccccc2c1)C(=O)N[C@H](Cc1ccc(Cl)cc1)C(=O)N[C@H](Cc1cccnc1)C(=O)N[C@@H](CO)C(=O)N(C)[C@@H](Cc1ccc(O)cc1)C(=O)N[C@H](CCCCNC(=O)c1cccnc1)C(=O)N[C@@H](CC(C)C)C(=O)N[C@@H](CCCCNC(C)C)C(=O)N1CCC[C@H]1C(=O)N[C@H](C)C(N)=O (Ac-[d2Nal][dPhe(4-Cl)][d3Pal]S[NMeY][dK](Nicotinoyl)L[Lys(iPr)]P[dA]-NH2) | 0.032
8 | CCNC(=O)[C@@H]1CCCN1C(=O)[C@H](CCCN=C(N)N)NC(=O)[C@H](CC(C)C)NC(=O)[C@@H](Cc1c[nH]c2ccccc12)NC(=O)[C@H](Cc1ccc(O)cc1)NC(=O)[C@H](CO)NC(=O)[C@H](Cc1c[nH]c2ccccc12)NC(=O)CCc1ccc(O)cc1 (Desaminotyrosyl-WSY[dW]LRP-NHEt) | 0.085
9 | CCNC(=O)[C@@H]1CCCN1C(=O)[C@H](CCCN=C(N)N)NC(=O)[C@H](CC(C)C)NC(=O)[C@@H](Cc1c[nH]c2ccccc12)NC(=O)[C@H](Cc1ccc(O)cc1)NC(=O)[C@H](CO)NC(=O)[C@@H](Cc1ccc(O)cc1)NC(=O)CCc1ccc(Cl)cc1 ({Propanoyl(3-(4-Cl-Ph))}-[dY]SY[dW]LRP-NHEt) | 0.018
10 | CC(C)C[C@H](NC(=O)[C@@H](CCCCNC(=O)c1cccnc1)NC(=O)[C@H](Cc1ccc(O)cc1)N(C)C(=O)[C@H](CO)NC(=O)[C@@H](Cc1cccc2ccccc12)NC(=O)CCc1ccc(F)cc1)C(=O)N[C@@H](CCCCNC(C)C)C(=O)N1CCC[C@H]1C(=O)N[C@H](C)C(N)=O ({Propanoyl(3-(4-F-phenyl))}-[d1Nal]S[NMeY][dK](Nicotinoyl)L[Lys(iPr)]P[dA]-NH2) | 0.02

The remaining lines, values ahead:

Row | Ki [nM] | Compound
11 | 0.012 | CCNC(=O)[C@H]1CCCN1C(=O)[C@H](CCCN=C(N)N)NC(=O)[C@H](CC(C)C)NC(=O)[C@@H](Cc1c[nH]c2ccccc12)NC(=O)[C@H](Cc1ccc(O)cc1)NC(=O)[C@H](CO)NC(=O)[C@@H]1CCCN1C(=O)CCc1ccc(F)cc1
12 | 1.29 | CCNC(=O)[C@H]1CCCN1C(=O)[C@H](CCCN=C(N)N)NC(=O)[C@H](CC(C)C)NC(=O)[C@@H](Cc1c[nH]c2ccccc12)NC(=O)[C@H](Cc1ccc(O)cc1)NC(=O)[C@@H]1CC(O)CN1C(=O)[C@H](Cc1c[nH]c2ccccc12)NC(=O)CCc1ccc(F)cc1 (stereo not given in full)
13 | 0.813 | CCNC(=O)[C@@H]1CCCN1C(=O)[C@H](CCCN=C(N)N)NC(=O)[C@H](CC(C)C)NC(=O)[C@@H](Cc1c[nH]c2ccccc12)NC(=O)[C@H](Cc1ccc(O)cc1)NC(=O)[C@H](CO)NC(=O)[C@H](Cc1c[nH]c2ccccc12)NC(=O)Cc1ccc(O)cc1 (X1-WSY[dW]LRP-NHEt)
14 | 0.025 | CCNC(=O)[C@@H]1CCCN1C(=O)[C@H](CCCN=C(N)N)NC(=O)[C@H](CC(C)C)NC(=O)[C@@H](Cc1c[nH]c2ccccc12)NC(=O)[C@H](Cc1ccc(O)cc1)NC(=O)[C@H](CO)NC(=O)[C@H](Cc1c[nH]c2ccccc12)NC(=O)[C@H](Cc1ccccc1)NC(=O)[C@@H]1CCC(=O)N1 ([pGlu]FWSY[dW]LRP-NHEt)
15 | 0.076 | CCNC(=O)[C@@H]1CCCN1C(=O)[C@H](CCCN=C(N)N)NC(=O)[C@H](CC(C)C)NC(=O)[C@@H](Cc1c[nH]c2ccccc12)NC(=O)[C@H](Cc1ccc(O)cc1)NC(=O)[C@H](CO)NC(=O)[C@H](Cc1ccc(O)cc1)NC(=O)CCc1ccc(Cl)cc1 ({Propanoyl(3-(4-Cl-Ph))}-YSY[dW]LRP-NHEt)
